A short description of this series: Toxicity liver stage against HepG2, at 10uM. It is filed as cell-based. On the set-up: test concentration 10 uM, cell line HepG2-A16-CD81EGFP. The following applies: human, HepG2-A16-CD81EGFP cells; read-out: INHIBITION
A digest of the protocol: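 Uninfected HepG2-A16-CD81EGFP cells, 3 × 10^3 per well, 1536-well, plated on prespotted compound at 10 μM final, parasite-free screening media added to match infected plates; puromycin 10 μM positive, DMSO 0.5% negative; run in parallel with 48 h PbLuc assay at 37 °C, 5% CO2; viability by CellTiter-Glo luminescence, normalized to controls.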
Take `CCOC(=O)C1CCCCN1Cc1c[nH]nc1-c1ccc(F)cc1F` (stereo unspecified): the cytotoxicity at 10 µM is -0.545%. Regarding `CN1CCCC1CCNC(=O)Nc1ccccc1` (stereo unspecified), the cytotoxicity at 10 µM worked out at 0.238%. With `CCN1CCNC(=O)C12CCN(S(=O)(=O)c1ccc(F)cc1)CC2`, the cytotoxicity at 10 µM amounted to 1.17%. With `COc1ccc(C[C@H]2CN(C(=O)c3ncccn3)CC[C@@H]2OC)cc1`, the cytotoxicity at 10 µM came to 4.65%. For the compound `COc1ccc(NC(=O)CSc2ccc3nncn3n2)c(OC)c1`, the cytotoxicity at 10 µM is 3.94%.

Take `COCC(=O)N1Cc2nc3c(C)c(-c4cccs4)nn3c(O)c2C1`: the cytotoxicity at 10 µM was -4.81%.

For the compound `CN1C[C@H](c2ccccc2)[C@H]2CN(C(=O)Cc3ccc(O)cc3)CC[C@H]21`, the cytotoxicity at 10 µM was 8.14%.

Take `CC(=O)N1CCCC1CCc1ccnc(-c2cncnc2)c1` (stereo unspecified): the cytotoxicity at 10 µM turned out to be 1.24%. For `Nc1nc(N)c2c(n1)OC1(CCN(C(=O)CC3CCCNC3)CC1)C2` (stereo unspecified), the cytotoxicity at 10 µM turned out to be 5.03%. As to `CN(Cc1ccc(F)cc1)[C@@H]1CN(S(=O)(=O)N(C)C)C[C@H]1O`, the cytotoxicity at 10 µM was -1.34%.

Regarding `O=S(=O)(Cc1ccccc1Cl)CC(O)CO` (stereo unspecified), the cytotoxicity at 10 µM turned out to be 6.44%. As for `NC(=O)COc1cccc(Cn2cc(Br)cn2)c1`, the cytotoxicity at 10 µM amounted to 1.98%. Take `NC(=O)N1CCCC(C(=O)NCCOc2ccc(F)c(F)c2)C1` (stereo unspecified): the cytotoxicity at 10 µM was 2.94%. `COc1ccc(Br)c(NC(=O)NCc2cnn(C)c2)c1`: the cytotoxicity at 10 µM worked out at 6.91%. For `CCN(Cc1ccc2c(c1)OCO2)c1ncc(S(N)(=O)=O)s1`, the cytotoxicity at 10 µM turned out to be 8.14%. As for `Fc1ccc(C2(NCc3noc(C4CC4)n3)CCC2)cc1`, the cytotoxicity at 10 µM is -0.304%. Regarding `CC(C)c1noc(CCCC(=O)Nc2cccc(F)c2)n1`, the cytotoxicity at 10 µM worked out at 7.01%. As to `Cc1nc(CN2CCCN(C(=O)CC(C)n3cccc3)CC2)cs1` (stereo unspecified), the cytotoxicity at 10 µM was -6.25%. Turning to `CN(C)c1cc(C(=O)NC2(c3cccc(F)c3)CCOCC2)ccn1`, the cytotoxicity at 10 µM is -1.31%. As for `Cc1cccc(CNC2(CCO)CCOCC2)c1C`, the cytotoxicity at 10 µM was -14.9%. In the case of `CCc1noc(CC)c1CNC(=O)Nc1ccc2[nH]nnc2c1`, the cytotoxicity at 10 µM was determined as 6%. Consider `O=C(NCCCO)Nc1cccc(I)c1`, for which the cytotoxicity at 10 µM is -6.1%. `Cc1cc(C)n(CCC(=O)OCC(=O)N2CCc3sccc3C2)n1`: the cytotoxicity at 10 µM came to 8.52%. Next, `CCn1nc(C)cc1C(=O)NCc1noc(C(C)(C)C)n1`: 8.7%; `CC(C)(C)C(=O)N1CCN(Cn2nccc2-c2cccnc2)CC1`: 8.27%. Turning to `CNC(=O)Cn1cc(C#N)c(=O)c2cc(Br)ccc21`, the cytotoxicity at 10 µM was found to be 23.7%.

As to `CN1CCN(C)C2(CCN(C(=O)CC(F)(F)F)CC2)C1=O`, the cytotoxicity at 10 µM stood at 1.24%. With `CCN1CC2(CC1=O)CN(C(=O)NC(C)C)CCN(C(=O)NC(C)C)C2`, the cytotoxicity at 10 µM is -1.73%. As for `CC(C)n1nc(CN2CCCC2=O)c2c1CN(C(=O)c1ccno1)C2`, the figure is 3.39%; as for `Cc1ccc(N2CC[C@H](OCC3CC3)[C@@H]2Cc2ccncc2)nn1`, 8.13%.

On to `O=C1CC(c2ccncc2)C2(CCN(Cc3nccs3)CC2)N1` (stereo unspecified), for which the cytotoxicity at 10 µM turned out to be 4.8%. In the case of `COCC(=O)N1CC[C@@H]2O[C@@H](COCc3csc(C)n3)CC[C@@H]21`, the cytotoxicity at 10 µM stood at 3.24%. Next, `Cn1c(CN2CCN(c3cccnc3)CC2)cc2ccccc21`: 5.33%; `Cc1nn(C)cc1C(C)Nc1ncnc2sccc12` (stereo unspecified): 14.1%; `Cc1nc(N(C)C)nc(NCCc2cnccn2)c1C`: -1.22%. On to `Cc1c(C2c3nc[nH]c3CCN2CCOCc2ccccc2)cnn1C` (stereo unspecified), for which the cytotoxicity at 10 µM was found to be 0.838%.

Consider `O=C(c1ccccn1)N1CCC(c2nccn2Cc2ccncc2)CC1`, for which the cytotoxicity at 10 µM worked out at 1.94%. As for `CCC[C@@H]1CN(c2ncnc3sccc23)C[C@H]1NS(C)(=O)=O`, the cytotoxicity at 10 µM is -1.25%. As for `CN(C)C(=O)NCc1cc2n(n1)CCCN(CC1CCCNC1)C2` (stereo unspecified), the figure is -4.07%; as for `CCCn1ccnc1CN1CCC(Oc2cccc(F)c2)(C(=O)O)CC1`, 1%. Regarding `Cc1nc(N(C)C)ncc1C(=O)N[C@@H]1CCc2ccccc21`, the cytotoxicity at 10 µM turned out to be 5.77%. Consider `CN(C)CCN(C)C[C@@H]1CN(C(=O)NC2CCCC2)C[C@@H]1CO`, for which the cytotoxicity at 10 µM stood at 1.35%. As for `COCCC1CN(Cc2cn(CCC(N)=O)c3ccccc23)CCO1` (stereo unspecified), the figure is -3.15%; as for `COc1cc(C)c(C)cc1S(=O)(=O)N(C)CC(=O)Nc1ccon1`, 2.74%. Take `O=C(c1cnc(Nc2ccccc2)nc1)N1CCS(=O)(=O)CC1`: the cytotoxicity at 10 µM was -1.01%. Turning to `O=C1CC(c2cccs2)c2snc(C(=O)O)c2N1` (stereo unspecified), the cytotoxicity at 10 µM was -11.1%. Regarding `CC(=O)N1CCC(C(=O)N(C)[C@@H]2CCC[C@@H](N3CCCC3)[C@@H]2O)CC1`, the cytotoxicity at 10 µM was -0.156%. As for `Cc1ccc(CNC(=O)Nc2nncs2)cn1`, the figure is -9.12%; as for `Cc1ccc(-c2nc(CN3CCN(CCO)CC3)co2)cc1`, -23.7%. As for `CC(NC(=O)NCCCn1cncn1)c1ccc2c(c1)CC(=O)N2` (stereo unspecified), the cytotoxicity at 10 µM is -8.01%.

Consider `CCC(=O)N1CCN(C(=O)Cn2cccn2)CC1`, for which the cytotoxicity at 10 µM stood at 0.661%. Turning to `Cc1nc(CN(C)C2CCN(CCCOc3ccccc3C)C2)no1` (stereo unspecified), the cytotoxicity at 10 µM worked out at 2.24%. In the case of `Cc1ncsc1CNc1cc(N2CCCC2CO)ncn1` (stereo unspecified), the cytotoxicity at 10 µM is -12.5%. Take `CCn1ccnc1CN1CCCN(C(=O)Cc2ccc(F)cc2)CC1`: the cytotoxicity at 10 µM is -15.8%. In the case of `CC(C)c1nc2c(n1C)CCN(CC(=O)Nc1ccnn1C(C)C)C2`, the cytotoxicity at 10 µM was -1.3%. Regarding `CC(C(=O)NCc1ccc(N2CCNC(=O)C2)cc1)n1cncn1` (stereo unspecified), the cytotoxicity at 10 µM is -9.21%. As to `CN(Cc1ccco1)C(=O)C1CSCN1C(=O)c1cccnc1` (stereo unspecified), the cytotoxicity at 10 µM was -5.28%. As for `COc1c(CNC2CCN(C(C)(C)C)CC2)c(C(C)C)nn1C`, the figure is -10.9%; as for `CCc1cnc(CN(C)C2CCN(CCc3cccs3)C2)o1` (stereo unspecified), -16.8%. Regarding `Cc1nc2ccccc2c(=O)n1CCC(=O)N1CCSCC1`, the cytotoxicity at 10 µM was -6.13%. Take `c1cnn(CC2CN(Cc3ccc(-n4ccnc4)cc3)CCO2)c1` (stereo unspecified): the cytotoxicity at 10 µM was -3.12%. As for `CCc1noc(CN2CCCC2c2noc(C3CC3)n2)n1` (stereo unspecified), the figure is -3.76%; as for `Cn1ccnc1C1(O)CCN(C(=O)CCc2ccccc2)CC1`, 1.37%. For the compound `CNC(=O)C(C)(C)N1CCC[C@H]1C(=O)NCC(C)C`, the cytotoxicity at 10 µM is 1.55%.

Take `COc1ccc(CN2C[C@H]3CC[C@](O)(c4ccc(C)cn4)[C@H]3C2)c(F)c1`: the cytotoxicity at 10 µM was -1.57%. On to `Cc1nn(C)c(N(C)C)c1CNC1CCc2cc(F)ccc21` (stereo unspecified), for which the cytotoxicity at 10 µM was -15.4%.

For the compound `Cn1cc(CN2CCC3(CC(=O)N(c4ccc5c(c4)OCO5)C3)C2)cn1` (stereo unspecified), the cytotoxicity at 10 µM was -4.97%.

Regarding `O=C(CC1CC1)N1CCC2(CCCN(CCOc3ccccc3)C2)C1` (stereo unspecified), the cytotoxicity at 10 µM was -0.861%. Next, `CN(C)C(=O)N[C@H]1CN(Cc2ccc3c(c2)OCO3)[C@@H]2CCCO[C@H]12`: 4.32%; `O=C1COC2(CCN(CC3CCOCC3)CC2)CN1Cc1ccccn1`: -2.76%. As to `C1CC(CN2C[C@@H]3CC[C@H]2CN(Cc2nnc(C4CC4)o2)C3)C1`, the cytotoxicity at 10 µM worked out at 1.19%.

Values taken from ChEMBL document CHEMBL4513216, “Probing the Open Global Health Chemical Diversity Library for Multistage-Active Starting Points for Next-Generation Antimalarials” (ACS Infect Dis, 2020).
